ChEMBL document CHEMBL3997796 (J Med Chem, 2017)
pIC50: −log10 of the molar value. Calls of active or inactive are those of the source. The rule behind the calls is not given here.

Key:
[1] = molecular target: T1, Lysophosphatidic acid receptor 3 (Homo sapiens) (UniProt Q9UBY5); assay: Antagonist activity at LPA3 receptor (unknown origin) expressed in rat RH7777 cells assessed as inhibition of LPA-induced intracellular calcium level up to 100 uM measured every 3.42 secs for 70 secs by Fura-2-AM dye based fluorescence assay; format: functional, cell-based
T1 sequence (whole entry): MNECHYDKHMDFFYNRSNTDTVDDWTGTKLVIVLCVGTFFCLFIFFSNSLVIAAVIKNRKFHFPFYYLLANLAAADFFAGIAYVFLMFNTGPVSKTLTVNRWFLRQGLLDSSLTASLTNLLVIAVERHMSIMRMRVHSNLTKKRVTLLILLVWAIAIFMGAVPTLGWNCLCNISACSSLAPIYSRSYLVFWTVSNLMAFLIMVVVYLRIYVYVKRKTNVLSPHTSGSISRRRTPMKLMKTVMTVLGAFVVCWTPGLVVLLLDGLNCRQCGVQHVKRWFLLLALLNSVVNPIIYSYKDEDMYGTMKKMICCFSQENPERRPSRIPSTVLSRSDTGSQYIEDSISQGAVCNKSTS

Autotaxin [2] = molecular target: T2, Autotaxin (Homo sapiens, UniProt Q13822); assay: Inhibition of recombinant human C-terminal FLAg-tagged ATX lysophospholipase D activity expressed in baculovirus infected sf9 cells using FRET based FS-3 substrate measured every 2 mins for 1 hr by fluorescence assay
[3] = molecular target: T3, Lysophosphatidic acid receptor 1 (Homo sapiens, UniProt Q92633); assay: Antagonist activity at LPA1 receptor (unknown origin) expressed in rat RH7777 cells assessed as inhibition of LPA-induced intracellular calcium level measured every 3.42 secs for 70 secs by Fura-2-AM dye based fluorescence assay; format: functional, cell-based; conditions: for pIC50: read-out: IC50
Autotaxin [4] = molecular target: T2, Autotaxin; assay: Inhibition of recombinant human C-terminal FLAg-tagged ATX nucleotide pyrophosphate phosphatase activity expressed in baculovirus infected sf9 cells using pNP-TMP as substrate measured every 2 mins for 1 hr by fluorescence assay
[5] = molecular target: Lysophosphatidic acid receptor 5 (Homo sapiens) (UniProt Q9H1C0); assay: Antagonist activity at FLAG-tagged LPA5 receptor (unknown origin) expressed in rat B103 cells assessed as inhibition of LPA-induced intracellular calcium level up to 100 uM measured every 3.42 secs for 70 secs by Fura-2-AM dye based fluorescence assay; format: functional, cell-based
[6] = molecular target: T4, Glycerophosphocholine cholinephosphodiesterase ENPP6 (Homo sapiens) (UniProt Q6UWR7); assay: Inhibition of ENPP6 (unknown origin) using pNPPC as substrate measured every 2 mins for 1 hr by […]
T4 sequence (whole entry): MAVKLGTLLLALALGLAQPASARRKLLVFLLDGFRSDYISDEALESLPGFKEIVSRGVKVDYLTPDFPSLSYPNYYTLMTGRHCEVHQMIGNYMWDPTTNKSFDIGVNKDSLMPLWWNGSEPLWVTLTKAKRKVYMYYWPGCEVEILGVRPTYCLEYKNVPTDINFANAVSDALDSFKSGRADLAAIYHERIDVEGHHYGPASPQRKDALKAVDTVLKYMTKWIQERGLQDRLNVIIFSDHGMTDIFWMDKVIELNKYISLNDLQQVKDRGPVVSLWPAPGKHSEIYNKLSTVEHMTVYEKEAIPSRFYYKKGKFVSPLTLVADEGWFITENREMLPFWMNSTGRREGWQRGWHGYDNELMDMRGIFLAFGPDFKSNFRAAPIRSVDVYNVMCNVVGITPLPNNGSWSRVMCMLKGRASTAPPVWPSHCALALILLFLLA
Summary of the method: (§1)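 10 nM ENPP6 or ENPP7, 10 μM pNPPC, compound 0–10 μM, triplicate; ENPP6 buffer 100 mM Tris, 500 mM NaCl, 0.05% Triton pH 9.0; ENPP7 buffer 50 mM Tris, 150 mM NaCl, 10 mM taurocholate pH 8.5; 405 nm absorbance every 2 min for 1 h.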

[7] = molecular target: Lysophosphatidic acid receptor 4 (Homo sapiens) (UniProt Q99677); assay: Antagonist activity at LPA4 receptor (unknown origin) expressed in CHO cells assessed as inhibition of LPA-induced intracellular calcium level up to 100 uM measured every 3.42 secs for 70 secs by Fura-2-AM dye based fluorescence assay; format: functional, cell-based
[8] = molecular target: T5, Ectonucleotide pyrophosphatase/phosphodiesterase family member 7 (Homo sapiens) (UniProt Q6UWV6); assay: Inhibition of ENPP7 (unknown origin) using pNPPC as substrate measured every 2 mins for 1 hr by […]; summary of the method: as §1
T5 sequence (whole entry): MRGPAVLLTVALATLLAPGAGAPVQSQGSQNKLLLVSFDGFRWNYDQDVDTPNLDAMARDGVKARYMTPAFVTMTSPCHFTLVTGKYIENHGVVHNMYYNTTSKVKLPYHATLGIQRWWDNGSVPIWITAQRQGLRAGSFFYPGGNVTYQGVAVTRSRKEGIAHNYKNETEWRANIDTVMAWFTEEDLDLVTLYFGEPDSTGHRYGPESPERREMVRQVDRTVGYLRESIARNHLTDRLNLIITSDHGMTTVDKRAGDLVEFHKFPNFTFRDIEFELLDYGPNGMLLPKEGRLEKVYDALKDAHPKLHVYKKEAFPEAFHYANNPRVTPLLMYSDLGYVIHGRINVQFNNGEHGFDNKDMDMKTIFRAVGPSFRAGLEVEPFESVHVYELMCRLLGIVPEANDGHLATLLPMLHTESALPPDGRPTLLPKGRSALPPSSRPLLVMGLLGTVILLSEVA

[9] = molecular target: Lysophosphatidic acid receptor 2 (Homo sapiens) (UniProt Q9HBW0); assay: Antagonist activity at LPA2 receptor (unknown origin) expressed in MEF cells assessed as inhibition of LPA-induced intracellular calcium level up to 100 uM measured every 3.42 secs for 70 secs by Fura-2-AM dye based fluorescence assay; format: functional, cell-based
Autotaxin [10] = molecular target: T2, Autotaxin; assay: Inhibition of ATX (unknown origin) expressed in human A2058 cells assessed as inhibition of LPC-induced cell invasion after 20 hrs by calcein-AM dye based matrigel-mediated Boyden chamber assay
[11] = molecular target: T3, Lysophosphatidic acid receptor 1; assay: Agonist activity at LPA1 receptor (unknown origin) expressed in rat RH7777 cells assessed as increase in intracellular calcium level up to 10 uM measured every 3.42 secs for 70 secs by Fura-2-AM dye based fluorescence assay; format: functional, cell-based
Autotaxin [12] = molecular target: T2, Autotaxin; assay: Competitive inhibition of recombinant human C-terminal FLAg-tagged ATX expressed in baculovirus infected sf9 cells using varying levels of FRET based FS-3 substrate at 0.5 to 2 times IC50 measured every 2 mins for 1 hr by Michaelis-Menten plot analysis
Autotaxin (Mus musculus) = Autotaxin (Mus musculus) (UniProt Q9R1E6); assay: Inhibition of ATX in paclitaxel-resistant mouse 4T1 cells assessed as potentiation of paclitaxel-induced antiproliferative activity by measuring reduction in cell viability at 5 uM measured after 3 days by CellTiter blue assay
Summary of the method: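 Paclitaxel-resistant 4T1-TaxR (stepwise PT 40, 100, 200 nM) grown as mammospheres, 3.5 × 10^3 cells/well in serum-free RPMI with N-2, 20 ng/mL FGF and EGF, 4 days; spheres treated 3 days with 100 nM PT with or without inhibitor at 5 μM; CellTiter Blue; quadruplicate, three experiments.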

[13] = molecular target: Lysophosphatidic acid receptor 5 (Homo sapiens) (UniProt Q9H1C0); assay: Agonist activity at FLAG-tagged LPA5 receptor (unknown origin) expressed in rat B103 cells assessed as increase in intracellular calcium level up to 10 uM measured every 3.42 secs for 70 secs by Fura-2-AM dye based fluorescence assay; format: functional, cell-based
4T1 [14] = assay: Growth inhibition of mouse 4T1 cells up to 10 uM after 48 hrs by CellTiter blue assay; format: cell-based; conditions: 4t1, 48 h
[15] = molecular target: T3, Lysophosphatidic acid receptor 1; assay: Antagonist activity at LPA1 receptor (unknown origin) expressed in rat RH7777 cells assessed as inhibition of LPA-induced intracellular calcium level up to 100 uM measured every 3.42 secs for 70 secs by Fura-2-AM dye based fluorescence assay relative to LPA; format: functional, cell-based
[16] = molecular target: Lysophosphatidic acid receptor 2 (Homo sapiens) (UniProt Q9HBW0); assay: Agonist activity at LPA2 receptor (unknown origin) expressed in MEF cells assessed as increase in intracellular calcium level up to 10 uM measured every 3.42 secs for 70 secs by Fura-2-AM dye based fluorescence assay; format: functional, cell-based
Autotaxin [17] = molecular target: T2, Autotaxin; assay: Inhibition of ATX (unknown origin) expressed in human A2058 cells assessed as inhibition of LPC-induced cell invasion at 10 uM after 20 hrs by calcein-AM dye based matrigel-mediated Boyden chamber assay
[18] = molecular target: T1, Lysophosphatidic acid receptor 3 (Homo sapiens); assay: Agonist activity at LPA3 receptor (unknown origin) expressed in rat RH7777 cells assessed as increase in intracellular calcium level up to 10 uM measured every 3.42 secs for 70 secs by Fura-2-AM dye based fluorescence assay; format: functional, cell-based
B16-F10 = assay: Antitumor activity against mouse B16F10 cells implanted in C57BL/6 mouse assessed as reduction in metastatic tumor nodules on lungs at 1 mg/kg, ip administered daily up to 10 days measured on day 21; format: functional, organism-based
Summary of the method: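 C57BL/6 mice, 8–12 weeks, given 1 × 10^5 B16F10 cells by tail vein; 1 mg/kg i.p. daily from day 0 (before inoculation) to day 10, vehicle PBS with 1% DMSO and 50 μM charcoal-stripped mouse serum albumin; sacrifice day 21, lung nodules counted; one-way ANOVA with Bonferroni.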

[19] = molecular target: Lysophosphatidic acid receptor 4 (Homo sapiens) (UniProt Q99677); assay: Agonist activity at LPA4 receptor (unknown origin) expressed in CHO cells assessed as increase in intracellular calcium level up to 10 uM measured every 3.42 secs for 70 secs by Fura-2-AM dye based fluorescence assay; format: functional, cell-based
4T1 [20] = assay: Growth inhibition of mouse 4T1 cells at 3 uM after 48 hrs by CellTiter blue assay; format: cell-based; conditions: 4t1, 48 h
[21] = Stability in mouse 4T1 cells assessed as parent compound remaining at 10 uM after 16 hrs by LC-MS/MS method; format: ADME, cell-based; conditions: read-out: Stability
Summary of the method: (§2)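 4T1 cells (1 × 10^4/well) attached overnight, then 10 μM compound in DMEM with 1% charcoal-stripped FBS (0.1% DMSO final); quadruplicate samples at 0, 16, 40 h, centrifuged, diethyl ether extracted twice, LC-MS/MS peak areas normalized to 0 h.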

[22] = Stability in mouse 4T1 cells assessed as parent compound remaining at 10 uM after 40 hrs by LC-MS/MS method; format: ADME, cell-based; conditions: read-out: Stability; summary of the method: as §2

T3 sequence (Q92633 whole entry): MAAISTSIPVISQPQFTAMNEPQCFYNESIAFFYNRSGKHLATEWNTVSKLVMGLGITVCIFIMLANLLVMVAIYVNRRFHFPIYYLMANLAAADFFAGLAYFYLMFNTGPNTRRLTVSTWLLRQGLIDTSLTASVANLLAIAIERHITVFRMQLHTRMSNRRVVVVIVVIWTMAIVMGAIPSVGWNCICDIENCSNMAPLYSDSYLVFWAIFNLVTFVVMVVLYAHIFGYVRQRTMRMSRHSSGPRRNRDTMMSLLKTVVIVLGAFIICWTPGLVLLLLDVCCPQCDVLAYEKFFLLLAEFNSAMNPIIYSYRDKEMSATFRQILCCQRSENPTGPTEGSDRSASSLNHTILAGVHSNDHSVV
Sequence of Lysophosphatidic acid receptor 5 (Homo sapiens) (Q9H1C0 whole entry): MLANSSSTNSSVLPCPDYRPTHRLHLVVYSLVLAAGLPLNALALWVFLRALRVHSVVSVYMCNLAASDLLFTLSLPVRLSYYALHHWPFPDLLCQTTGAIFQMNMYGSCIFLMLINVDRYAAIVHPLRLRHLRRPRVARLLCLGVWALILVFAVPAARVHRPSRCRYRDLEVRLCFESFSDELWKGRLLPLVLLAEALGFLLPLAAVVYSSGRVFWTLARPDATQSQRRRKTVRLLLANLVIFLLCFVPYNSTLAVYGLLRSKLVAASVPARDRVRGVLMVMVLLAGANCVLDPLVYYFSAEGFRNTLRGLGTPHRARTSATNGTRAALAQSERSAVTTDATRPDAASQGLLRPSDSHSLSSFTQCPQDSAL
Sequence of Lysophosphatidic acid receptor 2 (Homo sapiens) (Q9HBW0 whole entry): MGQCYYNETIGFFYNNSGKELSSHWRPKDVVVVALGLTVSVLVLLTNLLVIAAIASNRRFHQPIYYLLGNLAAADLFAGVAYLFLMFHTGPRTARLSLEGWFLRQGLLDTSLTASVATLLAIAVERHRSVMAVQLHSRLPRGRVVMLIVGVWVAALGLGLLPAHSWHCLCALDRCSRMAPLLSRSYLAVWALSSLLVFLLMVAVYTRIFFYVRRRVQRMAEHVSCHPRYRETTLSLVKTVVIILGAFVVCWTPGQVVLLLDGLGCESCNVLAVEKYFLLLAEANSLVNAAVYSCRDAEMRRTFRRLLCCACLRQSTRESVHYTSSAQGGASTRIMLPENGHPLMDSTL
Sequence of Lysophosphatidic acid receptor 4 (Homo sapiens) (Q99677 whole entry): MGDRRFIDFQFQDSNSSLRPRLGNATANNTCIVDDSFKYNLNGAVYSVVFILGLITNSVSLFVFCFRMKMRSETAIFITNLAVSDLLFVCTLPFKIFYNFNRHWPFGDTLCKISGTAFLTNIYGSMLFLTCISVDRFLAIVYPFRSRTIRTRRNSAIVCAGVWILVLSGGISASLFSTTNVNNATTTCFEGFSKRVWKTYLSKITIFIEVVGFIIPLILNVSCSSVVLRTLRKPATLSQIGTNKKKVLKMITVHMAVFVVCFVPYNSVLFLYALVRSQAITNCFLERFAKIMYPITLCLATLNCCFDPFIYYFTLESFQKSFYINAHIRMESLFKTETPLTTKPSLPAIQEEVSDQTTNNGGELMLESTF

inhibition [1]	pIC50 (Autotaxin [2])	inhibition (Autotaxin [4])	inhibition [5]	inhibition [6]	inhibition [7]	inhibition [8]	inhibition [9]	inhibition (Autotaxin [10])	Activity [11]	inhibition (Autotaxin [12])	Activity [13]	Emax [15] [%]	Activity [16]	pIC50 [3]	inhibition (Autotaxin [17])	Activity [18]	Activity [19]	Compound	Activity (4T1 [14])	other results
–	–	inactive	–	inactive	–	inactive	–	Dose-dependent effect	–	Active	–	–	–	–	Active	–	–	O=C(Nc1ccc(F)c(F)c1)c1cc(S(=O)(=O)N2CCOCC2)c(Cl)cc1Cl	–	–
inactive	–	inactive	inactive	inactive	inactive	inactive	inactive	Dose-dependent effect	inactive	Active	inactive	51	inactive	5.21 to 5.22	Active	inactive	inactive	O=C(Nc1cc(F)c(Cl)c(F)c1)c1cc(S(=O)(=O)N2CCOCC2)c(Cl)cc1Cl	Non-Toxic	remaining at 16 h, 10 µM [21]: 101%; remaining at 40 h, 10 µM [22]: 108%
–	< 6.00	inactive	–	inactive	–	inactive	–	–	–	–	–	–	–	–	–	–	–	O=S(=O)(Nc1cc(S(=O)(=O)N2CCOCC2)c(Cl)cc1Cl)c1cccc(F)c1	–	–
–	< 6.00	inactive	–	inactive	–	inactive	–	–	–	–	–	–	–	–	–	–	–	CN(C(=O)c1cc(S(=O)(=O)N2CCOCC2)c(Cl)cc1Cl)c1cccc(F)c1	–	–

The next lines start with the molecule.

Compound	inhibition [1]	pIC50 (Autotaxin [2])	inhibition (Autotaxin [4])	inhibition [5]	inhibition [6]	inhibition [7]	inhibition [8]	inhibition [9]	inhibition (Autotaxin [10])	Activity [11]	inhibition (Autotaxin [12])	Activity [13]	Emax [15] [%]	Activity [16]	pIC50 [3]	inhibition (Autotaxin [17])	Activity [18]	Activity [19]	Activity (4T1 [14])	other results
O=C(Nc1cc(F)c(F)c(F)c1Br)c1cc(S(=O)(=O)N2CCOCC2)c(Cl)cc1Cl	inactive	7.74	inactive	inactive	inactive	inactive	inactive	inactive	–	–	–	–	–	–	–	–	–	–	–	IC50 [3]: Not Active
O=C(Nc1cc(F)c(F)c(F)c1)c1cc(S(=O)(=O)N2CCOCC2)c(Cl)cc1Cl	inactive	–	inactive	inactive	inactive	inactive	inactive	inactive	Dose-dependent effect	inactive	Active	inactive	46.1	inactive	4.84 to 4.85	Active	inactive	inactive	Non-Toxic	inhibition (Autotaxin (Mus musculus)): 25 to 30%; Activity (B16-F10): Active
CCCCCCCCCCCCCCCc1ccc(CP(=O)(O)O)cc1	–	–	–	–	–	–	–	–	–	–	–	–	–	–	–	Active	–	–	Non-Toxic	inhibition (Autotaxin (Mus musculus)): 25 to 30%; Activity (4T1 [20]): Toxic
O=C(Nc1cc(Cl)c(F)c(Cl)c1)c1cc(S(=O)(=O)N2CCOCC2)c(Cl)cc1Cl	inactive	–	inactive	inactive	inactive	inactive	inactive	inactive	–	inactive	Active	inactive	50	inactive	4.74	–	inactive	inactive	–	–
CS(=O)(=O)N(C(=O)c1cc(NN2CCOCC2)c(Cl)cc1Cl)c1cc(F)c(F)c(F)c1	–	< 6.00	inactive	–	inactive	–	inactive	–	–	–	–	–	–	–	–	–	–	–	–	–
